The source made the active and inactive calls. No cut-off for these calls is given here.

For data set [1], the target named is T1, 5-hydroxytryptamine receptor 2B (Homo sapiens, UniProt P41595). The experiment in a line: Displacement of [3H]5-HT from human 5HT2B receptor expressed in HEK293 cells. It is filed as cell-based. (In general: Displacement assays read how much labelled ligand stays bound in the presence of the test substance.)
Data set [2] deals with T2, 5-hydroxytryptamine receptor 2A (Homo sapiens, UniProt P28223). The data set is described as follows: Agonist activity at human 5HT2A receptor expressed in HEK293 cells by measuring intracellular calcium mobilization upto 10 uM. It is filed as functional, cell-based.
T2 sequence (P28223 whole entry): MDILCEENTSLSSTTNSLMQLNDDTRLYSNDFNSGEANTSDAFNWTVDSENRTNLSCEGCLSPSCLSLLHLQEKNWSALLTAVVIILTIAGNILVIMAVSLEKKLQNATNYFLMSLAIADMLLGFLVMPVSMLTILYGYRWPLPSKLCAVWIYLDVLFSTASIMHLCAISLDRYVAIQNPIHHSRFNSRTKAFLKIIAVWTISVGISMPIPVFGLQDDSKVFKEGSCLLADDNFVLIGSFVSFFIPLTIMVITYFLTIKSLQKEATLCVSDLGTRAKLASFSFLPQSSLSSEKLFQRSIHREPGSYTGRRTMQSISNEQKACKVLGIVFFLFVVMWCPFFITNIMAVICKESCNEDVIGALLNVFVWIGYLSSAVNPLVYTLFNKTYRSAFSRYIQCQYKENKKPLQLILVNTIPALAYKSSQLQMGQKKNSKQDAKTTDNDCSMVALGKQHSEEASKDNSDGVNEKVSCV
Data set [3] addresses T2, 5-hydroxytryptamine receptor 2A. The data set is described as follows: Displacement of [3H]ketanserin from human 5HT2A receptor expressed in HEK293 cells. In kind it is cell-based.
The target of data set [4] is T1, 5-hydroxytryptamine receptor 2B. The experiment in a line: Agonist activity at human 5HT2B receptor expressed in HEK293 cells by measuring intracellular calcium mobilization upto 10 uM. It is filed as functional, cell-based. On the technique in general: Calcium flux is commonly read through the fluorescence of an indicator in the cells.
In data set [5] the target is T3, 5-hydroxytryptamine receptor 2C (Homo sapiens) (UniProt P28335).
T3 sequence (whole entry): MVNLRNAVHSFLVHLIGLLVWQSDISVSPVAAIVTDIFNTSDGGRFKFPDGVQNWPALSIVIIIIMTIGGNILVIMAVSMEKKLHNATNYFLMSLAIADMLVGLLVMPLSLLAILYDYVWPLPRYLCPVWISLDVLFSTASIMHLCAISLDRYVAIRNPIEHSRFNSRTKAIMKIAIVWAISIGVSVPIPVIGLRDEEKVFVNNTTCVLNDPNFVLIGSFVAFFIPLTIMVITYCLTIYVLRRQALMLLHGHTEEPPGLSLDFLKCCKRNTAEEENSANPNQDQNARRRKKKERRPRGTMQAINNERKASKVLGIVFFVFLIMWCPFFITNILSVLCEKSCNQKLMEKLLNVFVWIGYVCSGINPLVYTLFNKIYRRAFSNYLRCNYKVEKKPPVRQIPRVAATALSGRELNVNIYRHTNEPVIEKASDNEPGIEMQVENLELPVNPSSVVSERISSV
The data set is described as follows: Agonist activity at human 5HT2C receptor expressed in HEK293 cells by measuring intracellular calcium mobilization upto 10 uM. In kind it is functional, cell-based.

Data set [6] deals with T4, 5-hydroxytryptamine receptor 2C (Homo sapiens, UniProt P28335).
T4 sequence (P28335 whole entry): T3 sequence (whole entry)
The experiment in a line: Displacement of [3H]mesulergine from human 5HT2C receptor expressed in HEK293 cells. In kind it is cell-based.

Data set [7] in a line: Bioavailability in rat at 3 mg/kg, po. It is filed as ADME, organism-based. Conditions: in vivo. The gist of the method: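 Oral dosing was 3 mg free base/kg by gavage (5 mL/kg) to male rats (n = 3), from 0.6 mg free base/mL in 0.5% w/v Methocel with 5% DMSO. The iv reference arm was 1 mg free base/kg as a bolus (2 mL/kg) in 25% (v/v) aqueous PEG400 with 5% (v/v) DMSO, n = 3.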

A short description of data set [8]: Clearance in rat blood. In kind it is ADME, organism-based. Conditions: whole blood. An outline of the steps: (§1)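 Male rats (n = 3) received a 1 mg free base/kg iv bolus (2 mL/kg) of a 0.5 mg free base/mL solution in 25% (v/v) aqueous PEG400 containing 5% (v/v) DMSO. Brain penetration was assessed at 1 h.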
The target in data set [9] is T3, 5-hydroxytryptamine receptor 2C (Homo sapiens). The experiment in a line: Antagonist activity at human 5HT2C receptor expressed in HEK293 cells by measuring intracellular calcium mobilization. It is filed as functional, cell-based. An outline of the steps:
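Antagonism measured as blockade of the 5-HT-evoked response at the human receptor, with affinity expressed as pKb.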

A short description of data set [10]: Ratio of drug level in brain to plasma in rat. In kind it is ADME. Conditions: brain and plasma. The gist of the method:
as §1

T1 sequence (P41595 whole entry): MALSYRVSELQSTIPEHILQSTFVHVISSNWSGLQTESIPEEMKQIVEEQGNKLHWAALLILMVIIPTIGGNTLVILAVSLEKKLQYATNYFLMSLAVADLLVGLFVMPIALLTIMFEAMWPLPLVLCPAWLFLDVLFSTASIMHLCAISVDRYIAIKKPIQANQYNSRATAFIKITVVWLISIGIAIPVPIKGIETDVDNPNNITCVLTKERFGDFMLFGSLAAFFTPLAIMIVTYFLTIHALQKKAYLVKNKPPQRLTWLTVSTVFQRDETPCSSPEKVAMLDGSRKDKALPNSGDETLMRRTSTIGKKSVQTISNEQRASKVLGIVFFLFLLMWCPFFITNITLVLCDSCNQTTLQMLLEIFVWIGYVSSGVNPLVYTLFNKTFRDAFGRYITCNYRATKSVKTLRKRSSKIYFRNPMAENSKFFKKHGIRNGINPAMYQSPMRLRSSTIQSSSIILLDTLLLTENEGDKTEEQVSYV

Consider `COc1ccc(N2Cc3c(c4ccc(Cl)cc4n3C)C2=O)cc1OCCN1CCC(C)CC1`, for which the Ki in data set [1] is 200 nM; in data set [3], 251 nM; in data set [6] it was 3.98 nM. Besides, the outcome in [2], in data set [4] and in data set [5] was inactive.

For the compound `COc1ccc(N2Cc3c(c4cc(Cl)c(Cl)cc4n3C)C2=O)cc1OCCN1CCCCC1`, the Ki is 200 nM in [1], 501 nM in [3] and 6.31 nM in data set [6]. The result in data set [2], in [4] and in [5] was inactive.

Take `COc1ccc(N2Cc3cc4ccccc4cc3C2=O)cc1OCCN1CCCCC1`: the outcome in data set [2], in [4] and in [5] was inactive.

Regarding `COc1ccc2c(c1)c1c(n2C)CN(c2ccc(OC)c(OCCN3CCCCC3)c2)C1=O`, the Ki in [1] is 794 nM; in data set [3], 1000 nM; in [6], 31.6 nM. Besides, the result in data set [2], in data set [4] and in data set [5] was inactive.

For `COc1ccc(N2Cc3c(c4ccc(Cl)cc4n3C)C2=O)cc1OCCN1CCCCC1`, the Ki in data set [1] was 158 nM; in [3] it was 316 nM; in data set [6], 5.01 nM. Also, the outcome in [2], in [4] and in data set [5] was inactive.

Take `COc1ccc(N2Cc3c(c4cc(F)ccc4n3C)C2=O)cc1OCCN1CCCCC1`: the outcome in data set [2], in data set [4] and in [5] was inactive.

Take `COc1ccc(N2Cc3c(c4cc(Cl)ccc4n3C)C2=O)cc1OCCN1CCCCC1`: the bioavailability in data set [7] amounted to 21%. Besides, the Ki in data set [1] was greater than 1000 nM; in data set [3] it was 158 nM; in data set [6] it was 2.51 nM. In addition, the outcome in data set [2], in data set [4] and in data set [5] was inactive. The compound further registered a clearance in data set [8] of 39 mL/min/kg.

With `COc1ccc(N2Cc3c(c4cc(F)ccc4n3C)C2=O)cc1OCCN1CCC(C)CC1`, the pKb in data set [9] came to 8.6. Further, the figures for the Ki in data set [1], in [3] and in data set [6] were 63.1 nM, 158 nM and 2.51 nM, respectively. For the same compound, the outcome in data set [2], in [4] and in data set [5] was inactive.

As for `COc1ccc(N2Cc3c(c4cccc(F)c4n3C)C2=O)cc1OCCN1CCCCC1`, the outcome in [2], in data set [4] and in data set [5] was inactive.

In the case of `COc1ccc(N2C(=O)c3c(n(C)c4ccccc34)C2C)cc1OCCN1CCCCC1` (configuration not stated), the outcome in [2], in data set [4] and in data set [5] was inactive.

Consider `COc1ccc(N2Cc3c(c4cc(Cl)c(Cl)cc4n3C)C2=O)cc1OCCN1CCC(C)CC1`, for which the outcome in [2], in [4] and in data set [5] was inactive.

In the case of `COc1ccc(N2Cc3c(c4cccc(F)c4n3C)C2=O)cc1OCCN1CCC(C)CC1`, the figures for the Ki in [1], in data set [3] and in data set [6] were 31.6 nM, 251 nM and 2.51 nM, respectively. For the same compound, the outcome in data set [2], in [4] and in [5] was inactive.

On to `COc1ccc(N2Cc3c(c4ccc(F)cc4n3C)C2=O)cc1OCCN1CCCCC1`, for which the Ki in data set [1] is greater than 10000 nM; in data set [3], greater than 10000 nM; in data set [6], 12.6 nM. The result in data set [2], in [4] and in data set [5] was inactive.

Turning to `COc1ccc(N2Cc3c(c4ccc(F)cc4n3C)C2=O)cc1OCCN1CCC(C)CC1`, in [9], the pKb stood at 7.5. Also, the Ki in data set [1] is 251 nM; in data set [3], 251 nM; in data set [6], 15.8 nM. For the same compound, the outcome in [2], in data set [4] and in data set [5] was inactive.

With `COc1ccc(N2Cc3sc4ccccc4c3C2=O)cc1OCCN1CCC(C)CC1`, the pKb in data set [9] was found to be 8.7. Further, the Ki was 200 nM in [1], greater than 794 nM in data set [3] and 1.58 nM in data set [6]. The outcome in [2], in data set [4] and in data set [5] was inactive.

With `COc1ccc2c(c1)c1c(n2C)CN(c2ccc(OC)c(OCCN3CCC(C)CC3)c2)C1=O`, the outcome in data set [2], in data set [4] and in [5] was inactive.

In [7], `COc1ccc(N2Cc3c(c4cc(Cl)ccc4n3C)C2=O)cc1OCCN1CCC(C)CC1` came in with a bioavailability of 44%. The pKb in [9] was found to be 8.6. For the same compound, the figures for the Ki in data set [1], in data set [3] and in data set [6] were 39.8 nM, 126 nM and 3.16 nM, respectively. Also, the outcome in [2], in [4] and in data set [5] was inactive. Also, the clearance in data set [8] was found to be 23 mL/min/kg. In [10], the Kp is 1.

Take `COc1ccc(N2Cc3c(c4ccccc4n3C)C2=O)cc1OCCN1CCCCC1.Cl`: the bioavailability in data set [7] amounted to 15%. The Ki in data set [1] is 200 nM; in [3] it was 501 nM; in data set [6], 6.31 nM. Moreover, the outcome in [2], in [4] and in [5] was inactive. This compound showed a clearance in data set [8] of 53 mL/min/kg.

As to `COc1ccc(N2Cc3sc4ccccc4c3C2=O)cc1OCCN1CCCCC1`, the Ki was greater than 631 nM in [1], 398 nM in data set [3] and 3.16 nM in data set [6]. Moreover, the result in data set [2], in data set [4] and in data set [5] was inactive.

By Ki is commonly meant a measure of affinity in units of concentration, obtained from inhibition or displacement. By bioavailability is commonly meant the share of a dose that reaches the circulation, judged against a reference dose that is usually intravenous. Lower therefore signals little systemic uptake. For orientation: clearance means the volume of plasma or blood freed of the substance per unit of time. As a reminder, the pKb is the negative decadic logarithm of the Kb, by convention in mol/L. The Kp is tissue or fluid exposure divided by exposure in the circulation.

The values above are taken from ChEMBL document CHEMBL1146275, “5-HT2C antagonists based on fused heterotricyclic templates: design, synthesis and biological evaluation” (Bioorg Med Chem Lett, 2007).
